Molecules are shown by their SMILES. Activity calls are given as the source filed them.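 How the source made its calls, unless noted: active means viability at or under a set limit in both replicates, limit being median viability minus 3 SD (cut at about 48% in these data, passing the limit was not always enough); inconclusive means at or under the limit in just one replicate; inactive means at or above the limit in both replicates.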

Assay [1] in a line: Her2 expression decrease, cell viability multiplex – SKBR3 breast tumor cells, AlphaScreen, ATP viability, primary screen (AID 461;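 active means Her2 level under about 52% in both replicate screens, with viability over 70% of control, limit read from the data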;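 on Her2 level: lower value means less Her2 protein in the cells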;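 on viability: percent of carrier control wells set as 100% viability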). The settings on record: SKBR3 Her2 protein level, 18-24 h, measured here: SKBR3 viability, ATP luminescence, at 10 µM. For orientation: Alpha assays give light when donor and acceptor beads are brought close together.
Assay [2] concerns the target Receptor tyrosine-protein kinase erbB-2 (Homo sapiens) (UniProt P04626). The description is as above. The settings on record: 18-24 h, at 10 µM, stronger effect = lower value.
Assay [3] is described as follows: reduced viability of SK-BR-3 breast cancer cells – cell-based, 24 h, human, pilot screen (AID 572;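 active means viability at or below 10% of carrier control in both of two separate runs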;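 further: compound exposure lasted between 18 and 24 h rather than exactly 24 h; 100% = carrier-treated control wells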). Conditions: SK-BR-3 viability, CellTiter-Glo luminescence, at 10 µM, stronger effect = lower value. For orientation: Cellular ATP, detected with luciferase, serves as a proxy for viable cell number.
The nature of assay [4]: HUVEC growth inhibition – cell-based, human, primary screen (AID 575;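 active means viability at or below 30% in both replicate assays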;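 further: 100% = median of untreated cell wells with 0.1% DMSO on each plate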). The settings on record: HUVEC proliferation, CellTiter-Glo luminescence, 72 h; at 10 µM; stronger effect = lower value. A digest of the protocol: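 system = HUVEC primary cells | amount = 1250 cells/well | buffer or medium = supplemented EBM, 2% fetal bovine serum | dosing = single-point 10 µM, DMSO 0.1% final | times = 72 h compound incubation | detection = CTG luminescence | read-out = % viability relative to median vehicle-well signal on each plate | control set = vehicle and MePR control wells | format = collagen-coated 384-well format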

Assay [5] in a line: H69AR cell proliferation blockers – human, duplicate replicates, primary screen (AID 580).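 Further: 100% = mean luminescence of untreated wells and 0% = no signal.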 Conditions: H69AR lung tumor cells viability, ATP luminescence, 72 h; at 10 µM; stronger effect = lower value.
The nature of assay [6]: MRP1 drug-resistance reversers in H69AR cells – cell-based, doxorubicin co-treatment, pilot screen (AID 601;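 active means viability loss from added drug above about 55%, and viability with drug at most 40%, in both replicates, limit read from the data, passing the limit was not always enough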). The settings on record: CellTiter-Glo, 72 h, at 10 µM; for differential viability (reversal): stronger effect = higher value.
Assay [7] is described as follows: yeast transport mutant growth inhibition pilot in 384-well plates, post-Golgi transport modulator project (AID 636; in the data active means inhibition above about 31%). Conditions: absorbance 615 nm, about 18 h, stronger effect = higher value.
Assay [8] is described as follows: growth suppression of yeast trafficking mutant, preliminary HTS, modulators of trafficking downstream of Golgi apparatus project, 1536-format plate, OD 615 nm (AID 637; in the data active means inhibition above about 30%). The settings on record: yeast transport mutant growth, absorbance 615 nm, 18 h; stronger effect = higher value.
Setting [9] is: H69AR cells + 2 uM doxorubicin, measured here: viability with 2 uM doxorubicin, stronger effect = lower value.
Setting [10] is: H69AR cells, compound alone cytotoxicity.

Chain of Receptor tyrosine-protein kinase erbB-2 (Homo sapiens) (P04626 whole entry, looked up): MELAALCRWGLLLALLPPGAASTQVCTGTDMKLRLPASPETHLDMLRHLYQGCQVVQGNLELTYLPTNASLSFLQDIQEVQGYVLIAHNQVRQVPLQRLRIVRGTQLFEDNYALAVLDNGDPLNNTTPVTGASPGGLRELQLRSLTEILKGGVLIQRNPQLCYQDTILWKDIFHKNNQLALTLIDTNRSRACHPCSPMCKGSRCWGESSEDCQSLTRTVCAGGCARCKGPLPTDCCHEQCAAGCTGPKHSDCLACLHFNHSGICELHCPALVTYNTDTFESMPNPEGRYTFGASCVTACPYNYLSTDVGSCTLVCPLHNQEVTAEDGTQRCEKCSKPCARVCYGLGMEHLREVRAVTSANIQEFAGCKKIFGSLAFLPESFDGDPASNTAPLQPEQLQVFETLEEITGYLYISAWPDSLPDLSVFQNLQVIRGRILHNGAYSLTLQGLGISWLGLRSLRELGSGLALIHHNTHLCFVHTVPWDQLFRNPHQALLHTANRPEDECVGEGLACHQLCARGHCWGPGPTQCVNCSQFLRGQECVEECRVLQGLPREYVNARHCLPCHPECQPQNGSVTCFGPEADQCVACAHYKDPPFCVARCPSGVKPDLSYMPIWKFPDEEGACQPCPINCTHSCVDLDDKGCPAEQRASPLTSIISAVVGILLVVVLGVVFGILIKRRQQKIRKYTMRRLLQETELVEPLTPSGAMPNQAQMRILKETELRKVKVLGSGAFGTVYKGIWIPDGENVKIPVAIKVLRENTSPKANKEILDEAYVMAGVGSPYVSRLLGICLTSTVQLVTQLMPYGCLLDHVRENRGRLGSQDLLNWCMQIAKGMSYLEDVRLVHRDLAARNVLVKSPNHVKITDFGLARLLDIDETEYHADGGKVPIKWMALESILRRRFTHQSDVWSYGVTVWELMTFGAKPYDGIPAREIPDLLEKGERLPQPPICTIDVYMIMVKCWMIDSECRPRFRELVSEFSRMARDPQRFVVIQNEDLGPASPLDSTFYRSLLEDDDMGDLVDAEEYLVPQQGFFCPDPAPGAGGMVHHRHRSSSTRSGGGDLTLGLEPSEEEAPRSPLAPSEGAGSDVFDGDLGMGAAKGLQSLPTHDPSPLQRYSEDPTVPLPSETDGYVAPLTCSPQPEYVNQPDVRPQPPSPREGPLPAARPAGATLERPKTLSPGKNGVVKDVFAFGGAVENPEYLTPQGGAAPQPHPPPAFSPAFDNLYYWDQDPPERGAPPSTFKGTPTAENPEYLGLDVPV

Turning to `O=C1OCCC1Sc1ncnc2sc3c(c12)CCC3` (stereo not given), the viability in assay [1] is 95.5%; in assay [3] it was 95.5% (inactive); in assay [4] it was 97.6% (inactive); in assay [5] it was 104% (inactive); in assay [6] (setting [9]), 91.9%; in assay [6] (setting [10]), 104%. For the same compound, the Her2 level in assay [2] was 84.5% (inactive). The differential viability (reversal) in assay [6] (H69AR cells + 2 uM doxorubicin) was 11.8% (inactive). The inhibition in assay [7] is -4.67% (inactive); in assay [8], -0.32% (inactive).

For the compound `CN1CCCN(CC(O)COCc2cccs2)CC1` (stereo not given), the viability in assay [1] is 89.5%; in assay [3], 89.5% (inactive); in assay [4], 87.3% (inactive); in assay [5] it was 111% (inactive); in assay [6] (setting [9]) it was 96.6%; in assay [6] (setting [10]), 111%. Further, in assay [2], the Her2 level is 84% (inactive). In addition, the differential viability (reversal) in assay [6] (H69AR cells + 2 uM doxorubicin) is 14.2% (inactive). Further, the inhibition in assay [7] was -5.54% (inactive); in assay [8], -1.8% (inactive).

As for `Cc1cc(C)c2[nH]c(=O)c(C(c3nnnn3Cc3ccc4c(c3)OCO4)N3CCC(C)CC3)cc2c1` (stereo not given), the viability in assay [1] was 90%; in assay [3], 90% (inactive); in assay [4] it was 84.4% (inactive); in assay [5], 86.7% (inactive); in assay [6] (setting [9]), 93.1%; in assay [6] (setting [10]), 86.7%. The Her2 level in assay [2] was 106% (inactive). The differential viability (reversal) in assay [6] (H69AR cells + 2 uM doxorubicin) was -6.47% (inactive). Moreover, the inhibition in assay [7] is -4.67% (inactive); in assay [8] it was -6.83% (inactive).

With `O=C(O)CCCC(=O)Nc1nc(-c2ccc(F)cc2)cs1`, the viability in assay [1] is 97.5%; in assay [3], 97.5% (inactive); in assay [4] it was 83.3% (inactive); in assay [5] it was 96.5% (inactive); in assay [6] (setting [9]), 92.4%; in assay [6] (setting [10]), 96.5%. The Her2 level in assay [2] is 75.5% (inactive). Also, the differential viability (reversal) in assay [6] (H69AR cells + 2 uM doxorubicin) was 4.08% (inactive). The values for the inhibition in assay [7] and in assay [8] were -3.95% (inactive) and -4.5% (inactive), respectively.

As for `CCOC(=O)C1=C(C)NC2=C(C(=O)CC(C)(C)C2)C1c1ccc(N(C)C)cc1` (stereo not given), the viability in assay [1] is 93%; in assay [3] it was 93% (inactive); in assay [4], 87% (inactive); in assay [5], 94.3% (inactive); in assay [6] (setting [9]), 96.6%; in assay [6] (setting [10]), 94.3%. Further, the Her2 level in assay [2] is 116% (inactive). Moreover, the differential viability (reversal) in assay [6] (H69AR cells + 2 uM doxorubicin) was -2.37% (inactive). Further, the inhibition in assay [7] is 1.3% (inactive); in assay [8], -5.9% (inactive).

`O=C(O)CN(c1ccccc1)C1SC(=O)NC1=O` (stereo not given): the viability was 85.5% in assay [1]; 85.5% (inactive) in assay [3]; 98.5% (inactive) in assay [4]; 86.8% (inactive) in assay [5]; 83.8% in assay [6] (setting [9]); 86.8% in assay [6] (setting [10]). In assay [2], the Her2 level was 87.5% (inactive). Also, the differential viability (reversal) in assay [6] (H69AR cells + 2 uM doxorubicin) is 3.04% (inactive). Further, the inhibition in assay [7] was -4.93% (inactive); in assay [8], 2.79% (inactive).

Consider `O=C(O)C1C2CCC(O2)C1C(=O)NCCC1=CCCCC1` (stereo not given), for which the viability in assay [1] is 78.5%; in assay [3], 78.5% (inactive); in assay [4], 34.2% (inactive); in assay [5], 57.8% (inactive); in assay [6] (setting [9]), 66.8%; in assay [6] (setting [10]), 57.8%. Moreover, the Her2 level in assay [2] is 118% (inactive). For the same compound, the differential viability (reversal) in assay [6] (H69AR cells + 2 uM doxorubicin) is -9.07% (inactive). In addition, the inhibition is 0% (inactive) in assay [7] and 0.5% (inactive) in assay [8].

For `CCN(C#N)c1nc(NC(C)C)nc(NC(C)C)n1`, the viability is 96.5% in assay [1]; 96.5% (inactive) in assay [3]; 97.6% (inactive) in assay [4]; 93.6% (inactive) in assay [5]; 88.8% in assay [6] (setting [9]); 93.6% in assay [6] (setting [10]). Besides, in assay [2], the Her2 level was 93% (inactive). In addition, in assay [6] (H69AR cells + 2 uM doxorubicin), the differential viability (reversal) is 4.81% (inactive). Also, the inhibition in assay [7] was -4.46% (inactive); in assay [8], -7.17% (inactive).

Consider `CCN(CC)CCOc1cccc(C(C)C)c1`, for which the viability is 90.5% in assay [1]; 90.5% (inactive) in assay [3]; 92.6% (inactive) in assay [4]; 109% (inactive) in assay [5]; 91.8% in assay [6] (setting [9]); 109% in assay [6] (setting [10]). Besides, in assay [2], the Her2 level is 95.5% (inactive). Also, the differential viability (reversal) in assay [6] (H69AR cells + 2 uM doxorubicin) is 17.4% (inactive). Further, the inhibition in assay [7] was 3.25% (inactive); in assay [8], -1.64% (inactive).

On to `O=C(C1CC1)N1CCc2cc(S(=O)(=O)N(CCO)Cc3ccccc3)ccc21`, for which the viability is 94% in assay [1]; 94% (inactive) in assay [3]; 77% (inactive) in assay [4]; 98.8% (inactive) in assay [5]; 100% in assay [6] (setting [9]); 98.8% in assay [6] (setting [10]). Further, the Her2 level in assay [2] is 102% (inactive). Further, the differential viability (reversal) in assay [6] (H69AR cells + 2 uM doxorubicin) is -1.38% (inactive). The results for the inhibition in assay [7] and in assay [8] were -0.4% (inactive) and -0.33% (inactive), respectively.

With `CCN(Cc1cc2ccccc2[nH]c1=O)S(=O)(=O)c1ccccc1`, the viability in assay [1] was 110%; in assay [3] it was 110% (inactive); in assay [4], 98.4% (inactive); in assay [5], 87.1% (inactive); in assay [6] (setting [9]), 99.8%; in assay [6] (setting [10]), 87.1%. Further, the Her2 level in assay [2] was 112% (inactive). In addition, in assay [6] (H69AR cells + 2 uM doxorubicin), the differential viability (reversal) is -12.7% (inactive). Further, the results for the inhibition in assay [7] and in assay [8] were -4.59% (inactive) and -2.38% (inactive), respectively.

Take `CC(C)(C)c1ccccc1NC(=O)c1cccnc1`: the viability in assay [1] was 91.5%; in assay [3], 91.5% (inactive); in assay [4], 88.7% (inactive); in assay [5], 96.6% (inactive); in assay [6] (setting [9]), 88.8%; in assay [6] (setting [10]), 96.6%. Further, the Her2 level in assay [2] was 93.5% (inactive). Further, the differential viability (reversal) in assay [6] (H69AR cells + 2 uM doxorubicin) was 7.78% (inactive). Further, the inhibition is -4.67% (inactive) in assay [7] and 0.32% (inactive) in assay [8].

Consider `CCOc1ccccc1CN1C(=O)c2ccccc2C1C(=O)NCC1CCCO1` (stereo not given), for which the viability was 104% in assay [1]; 104% (inactive) in assay [3]; 98.3% (inactive) in assay [4]; 101% (inactive) in assay [5]; 105% in assay [6] (setting [9]); 101% in assay [6] (setting [10]). The Her2 level in assay [2] was 104% (inactive). Also, the differential viability (reversal) in assay [6] (H69AR cells + 2 uM doxorubicin) is -4.52% (inactive). Further, the inhibition in assay [7] was -1.47% (inactive); in assay [8], -0.32% (inactive).

Turning to `CCOC(=O)C(CC)Sc1nc2c(c(=O)[nH]c(=O)n2C)n1C/C=C(/C)Cl` (stereo not given), the viability in assay [1] is 97.5%; in assay [3], 97.5% (inactive); in assay [4], 89.9% (inactive); in assay [5], 84.9% (inactive); in assay [6] (setting [9]) it was 64.2%; in assay [6] (setting [10]), 84.9%. For the same compound, the Her2 level in assay [2] is 83% (inactive). Also, in assay [6] (H69AR cells + 2 uM doxorubicin), the differential viability (reversal) was 20.7% (inactive). Also, the figures for the inhibition in assay [7] and in assay [8] were -6.27% (inactive) and 3.93% (inactive), respectively.

With `COc1ccc(C2C(C(=O)c3sc(C)nc3C)=C(O)C(=O)N2CCN2CCOCC2)cc1` (stereo not given), the viability in assay [1] is 99%; in assay [3] it was 99% (inactive); in assay [4], 111% (inactive); in assay [5] it was 102% (inactive); in assay [6] (setting [9]) it was 96.3%; in assay [6] (setting [10]) it was 102%. Besides, in assay [2], the Her2 level is 92.5% (inactive). Further, the differential viability (reversal) in assay [6] (H69AR cells + 2 uM doxorubicin) is 5.41% (inactive). The inhibition in assay [7] is 0% (inactive); in assay [8], -4.19% (inactive).

As to `COc1ccc(CCNC(=O)CC2COc3ccccc3O2)cc1OC` (stereo not given), the viability in assay [1] is 102%; in assay [3], 102% (inactive); in assay [4] it was 100% (inactive); in assay [5], 85.4% (inactive); in assay [6] (setting [9]), 80.8%; in assay [6] (setting [10]) it was 85.4%. The Her2 level in assay [2] was 93% (inactive). Moreover, in assay [6] (H69AR cells + 2 uM doxorubicin), the differential viability (reversal) was 4.62% (inactive). Further, the inhibition in assay [7] is -4.67% (inactive); in assay [8], 8.36% (inactive).

Usually viability stands for a read-out of living cells in per cent, often relative to untreated cells. By inhibition is commonly meant the relative decrease from the control value, in per cent.

Values taken from PubChem BioAssay.
